PKD1 kinase inh: inhibitors of human PKD1 kinase | Q15139 | PKD1 kinase fluorescence polarization assay | inhibition, % (concentration not given with the values) | 200,000 compounds, 0.056% hits | AID 797; in the data active = inhibition above about 50%
ABCG2 inh: inhibitors of human ABCG2 transporter, ABCB1 counter-screen. Q9UNQ0. IgMXP3 cells, JC-1 efflux, flow cytometry. inhibition, % at 6.6 µM. 190,000 compounds, 0.1% hits;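 active = inhibition above 80%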;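 also: 0% = DMSO and 100% = nicardipine control wells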
Target sequence (Q9UNQ0 whole entry, looked up): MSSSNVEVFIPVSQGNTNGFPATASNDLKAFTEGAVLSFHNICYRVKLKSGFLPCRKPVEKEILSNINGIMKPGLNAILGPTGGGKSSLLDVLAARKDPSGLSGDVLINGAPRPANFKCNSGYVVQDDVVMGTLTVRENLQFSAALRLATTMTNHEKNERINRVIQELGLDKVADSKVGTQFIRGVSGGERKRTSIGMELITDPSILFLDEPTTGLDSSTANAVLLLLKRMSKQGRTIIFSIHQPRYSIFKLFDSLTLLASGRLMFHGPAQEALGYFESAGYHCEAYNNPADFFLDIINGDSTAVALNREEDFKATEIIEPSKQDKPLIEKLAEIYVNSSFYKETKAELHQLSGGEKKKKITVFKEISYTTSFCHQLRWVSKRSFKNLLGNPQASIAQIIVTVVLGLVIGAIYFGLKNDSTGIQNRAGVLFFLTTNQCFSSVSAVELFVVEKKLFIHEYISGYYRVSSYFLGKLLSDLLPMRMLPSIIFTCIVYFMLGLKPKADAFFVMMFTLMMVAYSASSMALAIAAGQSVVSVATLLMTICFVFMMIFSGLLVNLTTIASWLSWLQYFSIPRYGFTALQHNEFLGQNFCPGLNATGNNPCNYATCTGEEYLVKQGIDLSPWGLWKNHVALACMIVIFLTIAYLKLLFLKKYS
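Assay system – ABCG2 IgMXP3 and barcoded ABCB1 CCRF-Adr cell mix · Input – 3 million cells/mL in well · Reagent – JC-1 fluorescent substrate · Compound – single test compound dose, 6.6 µM final · Timing – 10 min exposure at 25 °C with rotation, no wash · Detection – flow cytometry of retained JC-1 fluorescence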
b-catenin transl: beta-catenin nuclear translocation modulation | HeLa beta-catenin nuclear translocation, immunofluorescence imaging | nuclear translocation activity, % at 5 µM | 190,000 compounds, 0.3% hits;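 active = nuclear translocation activity above 50% at 5 µM, with a well cell count of 50 or more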;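 also: per-cell ratio of nuclear to cytoplasmic median beta-catenin stain intensity; plate controls were DMSO negative control for no effect and GSK-3 inhibitor IX positive control for full effect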
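Assay system: human HeLa cells, native beta-catenin; doses: 5 µM primary, 0.02–20 µM confirmation; incubation: compound treatment 24 h, 37°C, 5% CO2; technique: fluorescence imaging of beta-catenin antibody stain plus DAPI; measure: % activation, nuclear-to-cytoplasmic median beta-catenin signal ratio per cell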
ABCB1 block: human ABCB1 inhibition, ABCG2 as counter-screen | P08183 | CCRF-Adr cells, JC-1 efflux, flow cytometry | inhibition, % at 6.6 µM | 190,000 compounds, 0.067% hits | AID 1326; in the data active = inhibition above about 40%;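 also: 0% = vehicle and 100% = reference inhibitor; higher value means more JC-1 retained so stronger ABCB1 efflux block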
MT stabilizer: stabilizes microtubules in HeLa cells; HeLa tubulin immunostaining HCS, 24 h; share of cells brighter than vehicle mean+2SD; 200,000 compounds, 0.83% hits; % tubulin-high responders, % at 10 µM; AID 2205;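 active = plate Z-score above 3 for both tubulin-high and condensed-nucleus cell shares, with cell loss under 80%, at 10 µM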;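 also: anti alpha tubulin signal scored within the nucleus-defined area of each cell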
Starred values were filed as active, the others as inactive; . = no result shown. Shown are actives, neighbours in structure and some others; about 1% of the full set was active somewhere.

SMILES	PKD1 kinase inh	ABCG2 inh	b-catenin transl	ABCB1 block	MT stabilizer
CC1=Nc2cc(C(=O)NCCCOC(C)C)ccc2Sc2ccccc21	-1.8	13.0	14.7	2.0	23.8*
COc1ccc(S(=O)(=O)N2N=C(C)Oc3ccccc3C2=O)cc1	-5.7	0.4	79.7*	0.1	37.4*
CCCN1CCC(=NNc2ccc(S(=O)(=O)N(CC)CC)cc2[N+](=O)[O-])CC1	2.2	0.5	111.7*	0.5	13.6
CC1(C)COC(/C=C/c2cccc([N+](=O)[O-])c2)=N1	-0.2	34.0	7.6	2.0	23.6*
COc1cc(C2C(C#N)=C(N)Oc3cc(N)ccc32)cc(OC)c1OC (configuration not stated)	-11.6	0.0	71.4*	-0.3	18.4*
CCC(C)(C)c1ccc(OCCCC[n+]2ccccc2)c(C(C)(C)CC)c1	-6.4	7.2	.	1.2	80.0
CNc1ccc(/C=C(\C#N)c2ccccn2)cc1[N+](=O)[O-]	-1.5	7.0	1.7	0.6	1.9
O=[N+]([O-])c1ccc(/C=N/NC(=S)Nc2ccc(Cl)cc2Cl)s1	.	.	0.0	.	.
NC(=O)N/N=C/c1cc(Br)ccc1OC(=O)c1ccccc1	1.6	4.0	.	0.2	2.9
COc1cc(S(=O)(=O)Nc2cccc(C)c2)ccc1N=Cc1c(C)[nH]n(-c2ccccc2)c1=O	-5.3	-1.8	-2.4	-0.2	18.3*
Cc1ccc(-n2nc3ccc(NC(=S)NC(=O)/C=C/c4ccco4)cc3n2)cc1	-4.4	-3.5	1.6	-0.8	2.1
C=CCC1(C)C(=O)N(c2ccccc2)c2ccccc21 (configuration not stated)	-5.7	4.0	.	0.9	3.1
CCOC(=O)c1c(NC(=O)CN2C(=O)NC(C)(c3ccccc3)C2=O)sc(C)c1C (configuration not stated)	1.6	27.1	62.5*	1.6	13.2*
CO/N=C/C(=N\Nc1ccc(OC)cc1)C(=O)c1ccc(OC)cc1	1.2	3.9	.	-0.3	53.5*
O=C(O)/C=C/C(=O)OC1CC2CCC1C2 (configuration not stated)	.	.	0.8	.	.
Cc1nc(C(F)(F)F)c(C(=O)N/N=C(\N)c2ccccn2)s1	5.6	1.0	0.3	0.1	3.7
COC(=O)C1=C(C)N(c2ccccc2)C(=S)NC1c1ccccc1C(F)(F)F (configuration not stated)	-9.6	2.0	-1.2	2.4	3.4
Cc1cc2nc(-c3ccc(SCc4ccc(C(=O)O)cc4)nc3)[nH]c2cc1C	-3.2	-1.1	12.0	-0.5	17.5*
Cc1cc(C)c2c(N=NN3CCOCC3)[nH]nc2n1	-1.1	-4.6	0.6	-0.8	4.2
Cc1ccc(N(C(=O)c2ccc(S(=O)(=O)N3CCOCC3)cc2)C2C=CS(=O)(=O)C2)cc1 (configuration not stated)	-16.7	5.0	-1.1	1.4	4.0
Cc1cc2nc3c(c(C(F)(F)F)n2n1)CCCC3	0.2	2.8	4.8	0.1	1.9
COc1ccc(C2=NOC(C(=O)NCc3ccco3)C2)cc1 (configuration not stated)	2.8	4.5	13.7	0.2	37.9*
O=S(=O)(CCSc1nc2ccccc2s1)c1nc2ccccc2s1	-8.1	64.6	2.6	0.6	10.9*
CCCC(NCC(O)COc1ccc(-c2ccccc2)cc1)c1ccccc1 (configuration not stated)	-1.5	-0.1	-1.0	0.7	22.4*
COc1ccccc1C(=O)N1c2ccccc2Sc2ccccc21	-4.8	8.9	14.4	1.1	10.9*
SMILES	PKD1 kinase inh	ABCG2 inh	b-catenin transl	ABCB1 block	MT stabilizer
COC(=O)c1cc(C(=O)N2CCN(c3cccc(Cl)c3)CC2)cc([N+](=O)[O-])c1	-7.1	2.8	99.5*	0.8	12.5
CC1(C)CC(=O)C=C(NCCN2CCN(C(=S)NC3CCCCC3)CC2)C1	.	.	-1.6	.	.
C=CCCC(=O)Nc1nc(C)c(-c2csc(Nc3cc(OC)ccc3OC)n2)s1	-5.9	-1.8	70.2*	-0.4	31.0*
C#CCNC(=O)C1CCN(c2ccc(S(=O)(=O)N3CCOCC3)cc2Cl)CC1	-7.3	1.9	-1.0	0.3	2.9
CC(=O)Cc1nsc(NC(=O)c2ccc(-c3cc(Cl)ccc3Cl)o2)n1	-5.4	-0.1	131.6*	0.1	26.5*
CCc1nnc(NC(=O)CSc2nccn2-c2cccc(C)c2C)s1	-4.0	4.4	-0.5	1.9	19.5*
Cc1nn(-c2ccccc2)c(Cl)c1/C=C1/C(=N)N2N=C(C(C)C)SC2=NC1=O	-11.4	-3.8	-2.7	-0.3	9.9*
COc1ccccc1C1=NOC(COc2ccc3c(C)cc(=O)oc3c2)C1 (configuration not stated)	.	.	96.5*	.	.
O=C(NC(=S)Nc1cccc([N+](=O)[O-])c1)c1ccco1	-2.1	6.9	0.8	0.7	1.7
COc1cc(C(=O)N/N=C(\C)c2ccc3c(c2)OCO3)cc(OC)c1OC	0.7	1.1	12.2	0.1	20.3*
Cc1nn(CCCC(=O)Nc2cc(Oc3ccc(F)cc3)cc([N+](=O)[O-])c2)c(C)c1[N+](=O)[O-]	-8.4	23.9	0.1	8.2	2.8
CC(C)c1csc(CN2CCC(CO)(Cc3cccc(F)c3)CC2)n1	-1.9	0.3	1.4	0.2	2.1
O=C(/C(=C/c1ccc(Cl)cc1)c1nc2ccccc2[nH]1)c1ccccc1	-6.2	-0.2	-0.4	-0.1	46.7*
N#C/C(=C\c1ccc(Cl)c([N+](=O)[O-])c1)c1ccccn1	-6.6	17.9	80.1*	0.8	66.2
COc1cc2c(C(=O)N3CCN(c4ccccc4)CC3)c(C)oc2cc1Br	3.3	35.2	-1.7	5.3	25.6*
CCOc1cc(S(=O)(=O)NCc2ccc3c(c2)OCO3)c(C)cc1C	-9.1	1.0	.	0.5	1.5
Cc1ccccc1Cc1c(C)nc2nc(SCC(=O)NCc3ccco3)nn2c1C	-21.7	0.6	4.8	0.8	7.0
COc1ccc(CNC(=O)C2CC(c3ccc(F)cc3)=NO2)cc1 (configuration not stated)	-2.0	2.2	0.8	0.9	1.4
O=C(CCCSc1nc2ccccc2[nH]1)N1CCN(c2ccc([N+](=O)[O-])cc2)CC1	-7.4	6.0	-0.6	9.3	2.8
CCN(CC)S(=O)(=O)c1ccc(Cl)c(NC(=O)COC(=O)c2ccc(O)cc2)c1	-5.8	-1.8	-0.3	-0.6	2.6
CC1=Nc2cc(C(=O)NCCCOC(C)C)ccc2Sc2ccc(C)cc21	-8.2	1.8	37.6	0.6	12.1
COCC(=O)N1CCN(c2cccc(C(F)(F)F)c2)CC1	-1.2	0.8	-0.9	0.0	2.2
O=S(=O)(c1ccc(Cl)cc1)N1CCN(C(=S)Nc2ccccc2F)CC1	-2.0	3.1	-4.1	0.4	3.7
CCOc1cc(S(=O)(=O)N2CC=C(c3ccc(F)cc3)CC2)c(OCC)cc1-n1cnnn1	-2.4	2.7	0.7	1.1	45.3*
CCc1cc2c(=O)c(-c3ccc4c(c3)OCCO4)c(C)oc2cc1OS(C)(=O)=O	-1.4	10.7	1.8	1.3	10.9*

Assay outcomes (PubChem)
